MEX-5 binding – C. elegans MEX-5 TCR-2 RNA binding activity; Q9XUB2; MEX-5/FITC-TCR2 RNA binding, fluorescence polarization; active compounds read low; activity score (negative = inhibition of binding), % at 10 µM; 0.38% of 300,000 active; AID 1832;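 active = inhibition past about -25% in most replicates, and total fluorescence under double the plate's negative control median, limit read from the data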;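 also: 0% = DMSO and -100% = 5 µM competing unlabeled TCR2 RNA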
CendR NRP1 mod – modulators of CendR peptide binding to human neuropilin-1; AID 602438; O14786; 0.85% of 360,000 active; FAM-RPARPAR peptide binding to NRP-1, fluorescence polarization; inhibition, % at 25 µM;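 active = inhibition or corrected inhibition above about 18%, plus a signal ratio from 0.5 to 1.5, limit read from the data, passing the limit was not always enough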
Target sequence (O14786 whole entry, looked up): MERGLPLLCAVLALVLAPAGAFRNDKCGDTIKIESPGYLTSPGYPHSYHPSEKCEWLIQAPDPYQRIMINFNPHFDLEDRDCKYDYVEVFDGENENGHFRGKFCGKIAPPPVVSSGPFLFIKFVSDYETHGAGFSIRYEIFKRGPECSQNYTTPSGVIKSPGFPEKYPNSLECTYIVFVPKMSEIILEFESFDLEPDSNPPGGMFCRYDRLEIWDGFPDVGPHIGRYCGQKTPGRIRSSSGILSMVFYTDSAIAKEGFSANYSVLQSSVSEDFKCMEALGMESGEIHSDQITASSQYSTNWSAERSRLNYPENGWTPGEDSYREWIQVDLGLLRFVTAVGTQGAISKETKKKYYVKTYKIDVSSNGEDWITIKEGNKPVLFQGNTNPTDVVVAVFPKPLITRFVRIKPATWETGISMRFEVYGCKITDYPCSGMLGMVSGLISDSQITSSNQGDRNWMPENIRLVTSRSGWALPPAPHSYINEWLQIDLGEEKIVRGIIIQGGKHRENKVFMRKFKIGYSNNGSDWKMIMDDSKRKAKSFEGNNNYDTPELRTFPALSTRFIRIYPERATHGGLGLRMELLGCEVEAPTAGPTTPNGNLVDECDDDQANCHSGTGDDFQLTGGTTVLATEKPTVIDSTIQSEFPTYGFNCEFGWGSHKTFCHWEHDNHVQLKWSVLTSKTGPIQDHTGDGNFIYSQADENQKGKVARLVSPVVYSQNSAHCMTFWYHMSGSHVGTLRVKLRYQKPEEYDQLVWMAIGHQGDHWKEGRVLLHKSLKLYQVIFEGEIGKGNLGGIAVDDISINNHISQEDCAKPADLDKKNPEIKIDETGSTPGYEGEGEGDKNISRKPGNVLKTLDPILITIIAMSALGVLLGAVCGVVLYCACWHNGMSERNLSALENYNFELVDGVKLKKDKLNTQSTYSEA
HCV core dimer – HCV core protein dimerization inhibition; inhibition, % at 5 µM; 0.33% of 300,000 active; TR-FRET GST/Flag-core106 dimerization, 1536-well;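 active = inhibition above the mean of all tested compounds plus 3 SD, set per screening campaign, cut at about 45% in these data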
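System: GST-tagged and Flag-tagged HCV core protein residues 1-106 / Input: core106 proteins, GST 13.5 nM and Flag 17 nM / Buffer or medium: KF-containing HEPES buffer, pH 7.45, DTT, CHAPS, BSA / Probe or stimulus: Eu-anti-GST and XL665-anti-Flag labelled anti-tag antibodies / Schedule: 4 h, 22.5 °C incubation / Technique: TR-FRET 671 and 617 nm emission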
DNA FID counter – counter-screen for HCV NS3 helicase inhibitors: DNA intercalator displacement; DNA fluorescent intercalator displacement, fluorescence; 0.17% of 290,000 active; inhibition, % at 7.9 µM; in the data active = inhibition above about 37%;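 also: 0% = vehicle and 100% = reference compound; higher means more ethidium bromide displaced from hairpin DNA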
* = called active by the depositor; . = no result given. Sampled rows, rich in hits. Any-hit rate of the full collection: about 1.5%.

SMILES | MEX-5 binding | CendR NRP1 mod | HCV core dimer | DNA FID counter
Cc1ccc(S(=O)(=O)NCCNC(=O)c2ccccc2)cc1 | 0.1 | 4.3 | -2.8 | -4.6
CCNC(=O)C1(C)CCCN(C(=O)c2cc(-c3cccs3)oc2C)C1 (stereo unspecified) | . | 1.0 | . | .
O=C(Nc1ccc2c(c1)OCO2)c1cc(C2CCCCN2S(=O)(=O)c2cccs2)on1 (stereo unspecified) | . | -9.2 | . | .
Oc1cccc(/C=N/NC(=S)Nc2cccnc2)c1O | -12.3 | -28.5 | -12.4 | -10.7
CC1=C(C(=O)N(C(C)C)C(C)C)CC(CC(=O)NCCN2CCOCC2)C(=O)N1Cc1ccc(C(C)(C)C)cc1 (stereo unspecified) | . | 2.7 | . | .
CC(=O)N=c1c(C#N)cc2c(=O)n3cccc(C)c3nc2n1CCCOC(C)C | -26.3* | -4.3 | 5.5 | -6.7
CCn1nccc1NC(=O)c1ccc2sc([C@@H]3O[C@H](CO)[C@H](O)[C@H](O)[C@H]3O)nc2c1 | . | -6.5 | . | .
O=C(Nc1ccc(C2=NCCN2)cc1)c1ccc(C(=O)Nc2ccc(C3=NCCN3)cc2)c([N+](=O)[O-])c1 | 1.9 | 6.3 | 18.1 | 70.4*
CC1Nc2ncnc(N3CCc4ccccc4C3)c2N(Cc2ccccc2)C1=O (stereo unspecified) | . | -17.5 | . | .
O=C(Nc1cc(S(=O)(=O)N2CCCC2)ccc1Cl)C1=COCCO1 | 0.3 | 4.5 | 3.4 | -9.8
CCCCC1=CC2=C(c3ccco3)C(=O)C(C)(OC(=O)c3ccc(OC)cc3)C(=O)C2=CN1Cc1ccccc1 (stereo unspecified) | -8.0 | -39.3 | 14.6 | .
Clc1ccc(/C=N/c2c(-c3ccco3)nc3ccccn23)cc1 | -6.1 | 36.5* | -35.9 | -10.0
COc1ccc(C(O)c2nc(-c3ccncc3)cs2)cc1 (stereo unspecified) | . | -2.8 | . | .
Cc1ccn2c(=O)nc(SCC(=O)Nc3cc(C)on3)nc2c1 | -25.5* | 3.4 | 2.6 | .
COc1cccc(NS(=O)(=O)c2ccc3c(c2)C2C=CCC2C(c2ccc(C(=O)O)cc2)N3)c1 (stereo unspecified) | -66.1* | -79.1 | 10.6 | -0.2
Cc1ccc(N/C=C/C(=O)c2sc(-c3ccccc3)nc2C)cc1 | -37.6* | -94.6 | 8.0 | -2.6
COc1ccc(Nc2nc3ccccc3nc2NS(=O)(=O)c2cccs2)c(OC)c1 | -40.0* | -55.5 | 11.8 | -5.6
CC1(C)CC(N2CCC(=O)NC2=S)CC(C)(C)N1 | 2.6 | 13.0 | 0.5 | .
COc1ccc(C2=Nc3ccccc3NC(=O)C2N(C(=O)c2cnc(C)cn2)c2ccc(N3CCOCC3)cc2)cc1 (stereo unspecified) | . | 22.4* | . | .
CN1CCN(C(=O)c2ccc(COc3ccc(C(C)(C)C)cc3)o2)CC1 | -1.9 | 23.4* | -3.2 | 6.3
CC(C)CNC(=O)C1Nc2ccccc2C2C=CCC12 (stereo unspecified) | 1.7 | 2.2 | 18.8 | .
CN(C)CCCNc1cc(-c2ccccc2)nc2cc(-c3cccc(F)c3)nn12 | 2.8 | -6.3 | -3.8 | 40.2*
CC(=O)N1Cc2cc(C(=O)NCC(F)(F)F)nc(-c3cccc(-c4cc5ccccc5o4)c3)c2[C@H]1CCO | . | 7.5 | . | .
Cc1ccc(S(=O)C(c2ccccc2)c2ccccc2)cc1 (stereo unspecified) | . | 20.4* | . | .
CCOc1c2ccc(C(=O)NCc3ccc4c(c3)OCO4)cc2nn1CCOC | 1.3 | 18.0* | 5.0 | -8.2
SMILES | MEX-5 binding | CendR NRP1 mod | HCV core dimer | DNA FID counter
O=C(O)c1ccc(C(=O)Nc2cccc3ccccc23)c(C(=O)O)c1 | -0.9 | 24.9* | . | 5.8
COc1ccc(NC(=O)c2cc(-c3ccco3)nc3ccccc23)cc1S(=O)(=O)N1CCOCC1 | -6.0 | -24.2 | 80.7* | -23.0
CC1(C)C(CC(=O)O)CC1C(=O)O (stereo unspecified) | . | 23.7* | . | .
Cc1nn(CC(=O)NCCCN2CCC(N3CCCCC3)CC2)c(=O)c2cc(-c3ccccc3)nn12 | -2.9 | 2.8 | 8.4 | 38.4*
Cc1ccc2c(c1)c1c3n2CC(=C2C(=O)OC(C)(C)OC2=O)NC3CCC1 (stereo unspecified) | -1.7 | -22.3 | 46.3* | -6.2
COc1cc(OC)c(C(=O)Nc2cc(S(=O)(=O)N3CCOCC3)ccc2N2CCOCC2)cc1OC | . | -15.5 | . | .
CC(C)COC(=O)C(N)C(C(=O)OCC(C)C)c1ccccc1 (stereo unspecified) | 0.4 | 29.7* | -1.7 | -0.9
COc1ccc(CNC(=O)[C@@H]2CC=C[C@@H]3CCN(C4CCCCC4)C(=O)[C@@H]32)cc1 | 1.2 | 15.2 | -4.2 | .
C=CCn1c(SCC(=O)Nc2sc3c(c2C#N)CCC3)nnc1C1COc2ccccc2O1 (stereo unspecified) | 2.6 | -20.5 | 47.1* | -26.6
CC(C)n1c(=S)[nH]c2ccccc2c1=O | -1.2 | 13.4 | -1.8 | 2.4
CCCCn1c(=N)n(CC(O)COc2ccccc2)c2ccccc21 (stereo unspecified) | 0.5 | -2.6 | -4.4 | 12.9
Cc1cccc(-c2cc3nc(C)cc(NCCCN(C)C)n3n2)c1 | -0.2 | 8.3 | 0.9 | 34.9
CCN1/C(=C/C(C)=O)Sc2ccc(OC)cc21 | -0.3 | 4.3 | -3.9 | -3.1
CCc1nc2ccc(C(=O)N3CCN(S(=O)(=O)CC)CC3)cn2c1N(CCC(C)C)CCN(C)C | . | 0.1 | . | .
CN1C(=O)[C@H]2[C@@H](c3ccc(C(F)(F)F)cc3)N[C@]3(CCCN(Cc4ccc(Br)cc4)C3=O)[C@H]2C1=O | . | 4.9 | . | .
N#CC1=C(N)C(C#N)(C#N)C(c2cccnc2)C2COCC=C12 (stereo unspecified) | -26.0* | 3.6 | -5.1 | -0.1
CC(OC(=O)C1=COCCO1)C(=O)Nc1cc(S(=O)(=O)N2CCCCC2)ccc1Cl (stereo unspecified) | 1.7 | 22.7* | 13.2 | -15.5
CS(=O)(=O)c1ccc2nc(NC(=O)CCC(=O)c3cccs3)sc2c1 | 1.0 | -13.7 | 74.4* | -1.5
COc1ccc(NC(=O)Cn2nnc(C(N)=O)c2N)c(OC)c1 | -2.8 | 32.8* | -9.7 | -1.9
CCC1CCCCN1c1ccc([N+](=O)[O-])cc1/C=N/NC(=O)Cn1c2ccccc2c(=O)c2ccccc21 (stereo unspecified) | 0.3 | 2.0 | 47.2* | 5.0
CCCCC1=CC2=C(c3ccco3)C(=O)C(C)(OC(=O)c3ccc(OC)cc3)C(=O)C2=CN1Cc1ccc2c(c1)OCO2 (stereo unspecified) | -6.4 | -31.5 | 55.1* | .
CCOC(=O)C1Nc2ccc(C)cc2C2C=CCC12 (stereo unspecified) | -2.0 | 5.6 | 38.1 | .
COc1ccc(C(=O)Nc2ccc(Cl)cc2C(=O)N2CCOCC2)cc1 | 0.8 | 10.4 | 2.6 | -7.8
COc1ccc(-c2nc3c(Cl)cc(C(F)(F)F)cn3c2Cc2ccsc2)cc1OC | . | -12.4 | . | .
CC1(C(=O)NCc2ccc(Cl)cc2)CCN1C(=O)Cc1cccs1 (stereo unspecified) | . | -7.3 | . | .
SMILES | MEX-5 binding | CendR NRP1 mod | HCV core dimer | DNA FID counter
Cc1ccc(S(=O)(=O)N2CCC[C@H]2C(=O)NC2=NCCS2)cc1 | . | 24.4* | . | .
COc1ccc2cc3c(N)nn(C(=O)c4ccc(Cl)c([N+](=O)[O-])c4)c3nc2c1 | -0.6 | -24.9 | 48.1* | 1.6
COc1ccc(-n2c(C)cc(-c3csc(NC(=O)c4ccc(S(=O)(=O)N(C)C)cc4)n3)c2C)cc1 | 1.3 | -26.3 | 53.1* | -12.3
O=C(/C=C/c1ccc(-c2ccccc2[N+](=O)[O-])o1)c1ccco1 | -0.9 | 27.8* | 36.9 | -9.3
Cc1cc(C)n(CC2CC(=O)N(c3ccccc3)C2=O)n1 (stereo unspecified) | . | 29.2* | 4.6 | 0.6
COC(=O)[C@@]12C[C@@H](CC(=O)NCCc3ccccc3OC)C(=O)N(Cc3ccc4c(c3)OCO4)C1=CCC(C)(C)C2 | . | 1.3 | . | .
Oc1ccc(/C=N/NC(=S)Nc2cccnc2)c(O)c1O | -42.9* | -41.9 | . | -2.0
CC1SCC(=O)N(CC(=O)NCc2ccccc2)C1=O (stereo unspecified) | -0.8 | 14.5 | -6.0 | 0.4

High-throughput results as filed in PubChem.
